This is a sample that favours compounds with a hit; in the whole collection about 5.5% have one here.
RAM inhibit: inhibitors of the yeast RAM network, primary screen, dse1pr::URA3 reporter, 5-FOA selection; S. cerevisiae dse1pr::URA3 reporter, 5-FOA growth OD615, 2 d; analog-sensitive cbk1-as2 kinase mutant strain; inhibition, % at 50 µM; 190,000 tested, 1.8% active; AID 868, 2007;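 active = inhibition above a set limit, 3 SD over mean compound inhibition, cut at about 8.4% in these data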;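 also: 0% = DMSO-only wells with no growth and 100% = 10 µM 1-NA-PP1 full growth; inhibition rescues growth on 5-FOA so higher OD means more RAM inhibition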
BB579 growth dn: growth inhibitors of yeast BB579 in restrictive medium, primary screen, yeast lifespan-shortening project, S. cerevisiae. OD615, 48 h. inhibition, % at 10 µM. 140,000 tested, 0.51% active. AID 804, 2007;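 active = inhibition above a set limit, 3 SD over the mean compound inhibition, cut at about 44% in these data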
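System: DeaD yeast strain BB579; buffer or medium: CSMM-D dextrose restrictive medium; technique: OD at 615 nm; schedule: 4 h cell preincubation, 48 h compound exposure, 30 °C humidified; doses: single 10 µM dose; controls: amphotericin B 10 µg/mL, positive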
WT yeast gro inh: growth inhibition of WT strain, primary screen, mitochondrial fusion inhibitor project, WT and mutant strains, chemical genetic. mitochondrial fusion phenotypic screen. inhibition, % at 10 µM. 190,000 tested, 2.1% active. AID 1362, 2008; in the data active = inhibition above about 58%; tested in S. cerevisiae
KCC2 mod: KCC2 cotransporter modulators, thallium flux, primary screen, cell-based, HEK293 KCC2, FluoZin-2 fluorescence, MLSMR; KCC2 cells, thallium flux FluoZin-2 fluorescence; Solute carrier family 12 member 5 (Homo sapiens), Q9H2X9; AID 1456, 2008; B-score of Tl+ flux slope (higher = more flux/activation; lower = inhibition) at 10 µM; 190,000 tested, 2.2% active;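 active = thallium flux slope and its plate-corrected score both differing from the plate sample mean at a set confidence after two filtering rounds, in either direction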;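 also: slope of fluorescence scaled to starting intensity during 10 to 20 s after thallium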
Target sequence (Q9H2X9 whole entry, looked up): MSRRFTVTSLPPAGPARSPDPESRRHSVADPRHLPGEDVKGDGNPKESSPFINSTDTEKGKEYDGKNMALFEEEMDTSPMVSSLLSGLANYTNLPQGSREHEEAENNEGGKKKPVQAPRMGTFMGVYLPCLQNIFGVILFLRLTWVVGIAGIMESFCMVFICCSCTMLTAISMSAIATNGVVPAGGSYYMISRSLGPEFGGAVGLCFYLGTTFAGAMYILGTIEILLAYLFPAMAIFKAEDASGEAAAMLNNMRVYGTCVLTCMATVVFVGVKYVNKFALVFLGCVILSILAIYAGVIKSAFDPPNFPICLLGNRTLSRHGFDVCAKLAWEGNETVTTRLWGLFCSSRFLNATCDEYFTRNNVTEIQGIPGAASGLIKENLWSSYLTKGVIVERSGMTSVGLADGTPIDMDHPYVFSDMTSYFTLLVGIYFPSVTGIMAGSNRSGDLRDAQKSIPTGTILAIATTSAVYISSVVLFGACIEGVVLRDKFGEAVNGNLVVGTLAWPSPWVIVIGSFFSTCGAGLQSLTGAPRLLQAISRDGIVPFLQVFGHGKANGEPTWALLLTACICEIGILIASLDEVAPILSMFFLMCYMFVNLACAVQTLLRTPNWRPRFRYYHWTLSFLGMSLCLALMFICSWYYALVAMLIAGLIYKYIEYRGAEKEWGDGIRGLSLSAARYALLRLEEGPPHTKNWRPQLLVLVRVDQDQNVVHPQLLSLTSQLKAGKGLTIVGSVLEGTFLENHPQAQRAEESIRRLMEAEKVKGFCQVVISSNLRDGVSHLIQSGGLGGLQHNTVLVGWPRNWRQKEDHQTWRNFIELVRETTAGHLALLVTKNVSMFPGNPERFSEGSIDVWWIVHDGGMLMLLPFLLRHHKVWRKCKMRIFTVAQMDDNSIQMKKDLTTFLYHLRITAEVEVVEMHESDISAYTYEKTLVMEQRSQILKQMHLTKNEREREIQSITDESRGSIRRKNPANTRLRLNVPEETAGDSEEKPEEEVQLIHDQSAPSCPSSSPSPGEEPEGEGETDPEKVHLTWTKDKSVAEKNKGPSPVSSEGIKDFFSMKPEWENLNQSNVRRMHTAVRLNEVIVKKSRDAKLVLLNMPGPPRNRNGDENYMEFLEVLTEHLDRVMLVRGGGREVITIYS
Yeast life ext: compounds extending yeast replicative lifespan, primary screen, S. cerevisiae, OD615; S. cerevisiae growth with nicotinamide; deaD strain in restrictive glucose medium; inhibition of the nicotinamide effect, % at 10 µM; 130,000 tested, 0.68% active;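 active = inhibition above a set limit, placed 3 SD over the median of all compounds, cut at about 26% in these data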;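 also: 0% = nicotinamide-treated wells and 100% = cells grown without nicotinamide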
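Test system: DeaD-strain S. cerevisiae / Buffer or medium: restrictive glucose medium / Also added: nicotinamide 1.5 mM / Doses: one concentration, 10 µM, DMSO 0.25% / Schedule: 48 h at 30 °C / Signal: OD615 measurement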
* hit, by the source's call; · = no result shown.

SMILES	RAM inhibit	BB579 growth dn	WT yeast gro inh	KCC2 mod	Yeast life ext
COc1cccc(-c2nc(SCC(=O)Nc3nc(-c4ccccc4)c(C)s3)[nH]c(=O)c2C#N)c1	5.5	·	0.5	-2.99	·
COc1cccc(OC)c1OCCCOc1ccc(C)cc1Br	-0.8	-33.8	66.8*	1.93	-4.1
CC(OC(=O)c1ccc(NS(=O)(=O)c2cccs2)cc1)C(=O)N(C)C1CCCCC1 (configuration not stated)	3.3	-24.2	13.7	-0.0269	2.4
CCOc1ccc2nc(N3CCCCCC3)sc2c1	-0.8	-17.4	5.6	·	-21.5
CN1CN(C)C(c2ccncc2)=C1c1ccncc1	·	·	·	-0.206	·
O=C(NCc1ccc(Cl)cc1Cl)C1CCN(S(=O)(=O)c2ccc3c(c2)OCCCO3)CC1	0.0	-6.2	0.8	-0.85	-1.4
CCCN1C/C(=C/c2ccc3c(c2)OCO3)C(=O)/C(=C/c2ccc3c(c2)OCO3)C1	0.4	-38.0	2.6	-0.588	3.4
Cc1cc(C)cc(OCC(=O)OCC(=O)c2ccc3c(c2)NC(=O)CO3)c1	5.9	-34.8	70.4*	0.184	-10.2
COc1cc(OC)nc(Oc2ccccc2C(=O)Oc2ccc(Cl)cc2)n1	7.1	-83.4	67.9*	-1.25	3.5
Nc1c(N2CCCCC2)c2ccccc2oc1=O	0.4	·	-9.0	-1.07	·
c1ccc(-c2c3ccccc3nc3[nH]c4ccccc4c23)cc1	0.5	-40.0	32.0	0.605	-3.9
Cc1c(Cl)cccc1NC(=O)CN1CCN(CCN=CC2=C(O)CC(c3ccccc3)CC2=O)CC1 (configuration not stated)	-0.5	·	-14.2	-0.543	·
CC(=O)NN1C(=O)/C(=C\c2ccc(C)cc2)SC1=S	2.9	-57.1	53.8	·	-21.9
CCCCc1ccc(-c2nc(NC(=O)C3C4CCC(O4)C3C(=O)O)sc2C)cc1 (configuration not stated)	0.5	-29.6	88.2*	-0.581	-9.9
O=C(Nc1cc(C(F)(F)F)ccc1N1CCCCC1)c1ccco1	2.5	-3.7	2.3	-0.0198	-7.0
COc1ccc(NC(=S)NCc2ccc3c(c2)OCO3)cc1	1.1	·	3.5	-0.648	·
O=C(O)CCC(=O)Nc1cccc(-c2csc(-c3ccccc3)n2)c1	2.8	·	-15.3	-0.894	·
O=C(Nc1ccc(C(F)(F)F)cc1)c1cc(S(=O)(=O)NCC2COc3ccccc3O2)ccc1F (configuration not stated)	8.4*	-16.0	82.3*	-0.214	3.6
CC(C)c1ccc(NC(=O)c2cc(S(=O)(=O)NCC3COc4ccccc4O3)ccc2F)cc1 (configuration not stated)	4.8	-62.0	61.6*	-1.3	3.9
O=C(Nc1nccs1)c1ccc2c(=O)n3c(nc2c1)CCCCC3	-1.5	-33.7	3.1	-1.16	50.8*
CCCn1nnnc1NC(=O)c1ccc2ccccc2c1	-0.8	-9.0	7.9	15.9*	2.9
CC(C)OC(=O)/C(=C/c1ccc2c(c1)c1ccccc1n2C)NC(=O)c1ccccc1	6.0	-15.3	5.9	-2.12	3.8
CCOC(=O)C1CCC(CN(Cc2ccccc2C)S(=O)(=O)c2ccc([N+](=O)[O-])cc2)CC1 (configuration not stated)	8.3	-60.3	74.1*	-0.487	10.4
COC(=O)Cn1c(=NC(=O)c2nc3ccccc3s2)sc2cc(S(N)(=O)=O)ccc21	8.6*	-37.1	-0.4	0.62	1.6
Cc1cc([N+](=O)[O-])nn1CC(=O)Nc1ccc(Cl)cn1	3.6	·	9.5	-0.431	·
SMILES	RAM inhibit	BB579 growth dn	WT yeast gro inh	KCC2 mod	Yeast life ext
CCCCCCN(C(=O)CCCCCN1C(=O)NC(c2ccc(Cl)cc2)C(C(=O)OCc2ccccc2)=C1C)C(C(=O)NCCCC)c1ccc(OCC(=O)OC)c(C(=O)OC)c1 (configuration not stated)	10.2*	-41.6	5.4	0.00922	5.5
O=C(c1cc2ccccc2o1)N1CCN(c2ccccc2Cl)CC1	6.0	-80.9	75.1*	-2.14	-11.2
O=C1NC2(CCCCC2)C(=O)N1CCS(=O)(=O)Oc1ccc(Br)cc1	8.8*	·	-0.8	-0.844	·
Clc1ccc(/C=N/NC(=Nc2ccccc2)c2ccccn2)c(Cl)c1	-0.3	-77.7	74.1*	·	-16.3
O=c1oc(-c2cccs2)nc2sc3c(c12)CCCC3	5.4	-31.9	10.0	·	-5.9
CCCCSc1nnc(CNC(=O)C23CC4CC(CC(C4)C2)C3)n1Cc1ccccc1	-0.1	-6.7	58.5*	-0.666	0.3
O=[N+]([O-])c1ccc(Nc2nc(NC3CCCCC3)nc(N3CCCC3)n2)cc1	6.9	·	76.6*	0.235	·
Cc1ccc(NC(=O)C(=O)NNC(=O)c2cccs2)cc1	0.7	·	1.2	42.7*	·
C#CCOC(=O)C[N+](C)(C)CC#Cc1ccccc1	0.1	·	-0.2	-0.267	·
CCOP(=O)(c1ccccc1)c1nc(-c2ccccc2Cl)oc1N1CCCCC1 (configuration not stated)	4.5	-24.2	66.4*	-0.807	·
NNC(=O)c1cc2c(N3CCC(Cc4ccccc4)CC3)ncnc2s1	4.7	·	58.1*	-0.957	·
CC(C)C(=O)NC(=S)N(Cc1ccccc1)Cc1ccccc1	1.1	-7.2	32.9	41.7*	4.5
Nc1ncnc(Sc2ccc(Cl)cc2)c1[N+](=O)[O-]	2.7	-13.6	-22.1	0.031	-3.1
O=C(NN=C1C2CC3CC(C2)CC1C3)c1cc(Cl)ccc1O	-0.9	13.5	11.7	·	-17.0
Cc1ccccc1C(=O)Nc1ccccc1C(=O)N/N=C\c1ccco1	-0.2	-36.4	-11.9	0.267	-2.6
Fc1ccc(NCc2nnc(SCc3ccccc3)o2)cc1	-2.3	·	10.8	-3.01	·
CCCC(=O)Nc1sc2c(c1C(=O)Nc1ccccn1)CCCC2	0.0	·	-3.8	-0.497	·
Cc1ccc(C(C2C(=O)CC(C)(C)CC2=O)C2C(=O)CC(C)(C)CC2=O)s1	-0.6	-40.3	25.4	·	34.2*
Cc1cc(C)n2c(=O)c3ccc(Cl)cc3nc2c1C#N	-0.4	·	53.2	-1.27	·
Cc1nc(N2CCN(S(=O)(=O)c3ccc(F)cc3)CC2)c2c(-c3cccs3)csc2n1	0.8	·	34.8	-0.536	·
Cc1cccc(Nc2ncnc3ccc(Br)cc23)c1	0.4	·	34.6	-0.64	·
CCOC(=O)c1c(-c2ccccc2)csc1NC(=O)CSc1nncs1	10.9*	-36.0	59.1*	-0.914	13.9
CCOc1ccc(S(=O)(=O)NCCC2=CCCCC2)c2ccccc12	11.1*	-47.0	1.0	0.514	-3.4
CCCn1c(NC(=O)C2COc3ccccc3O2)nc2ccccc21 (configuration not stated)	8.6*	-60.5	2.9	0.838	-11.6
COc1ccc(S(=O)(=O)CCC(=O)N2CCN(c3ccc(F)cc3)CC2)cc1	10.2*	·	4.1	-0.452	·
COc1ccc(-c2cc(C(F)(F)F)nc(SCc3cccc(C(=O)O)c3)n2)cc1	3.8	-34.1	29.7	·	-8.7
S=C(Nc1ccccc1Cl)N(Cc1ccccc1)Cc1ccccn1	0.8	·	64.5*	-0.354	·
CCCCNC(=O)CSc1nnc(-c2c[nH]c3ccccc23)n1CC1CCCO1 (configuration not stated)	-0.1	11.6	-3.0	0.358	-0.5
Cc1ccccc1N=C(NOCc1ccc(Cl)cc1Cl)c1nonc1N	6.9	-58.9	77.8*	1.01	0.0
